{"source": "ChEMBL document CHEMBL5303300", "about": "“EUbOPEN Chemogenomics Library - Multiplex” (2023)", "key": {"Fibroblast": {"test_system": "Fibroblast", "test": "Multiplex assay against human fibroblast", "format": "toxicity, cell-based", "settings": "number of replicates 2", "summary_of_the_method": "(§1)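 Tubulin, mitochondrial-mass and membrane-permeability phenotypes are per cents of healthy-nucleus cells. Cells were gated by CellPathfinder machine learning into Hoechst high-intensity objects or normal cells, normal cells into healthy, pyknosed or fragmented nuclei, and pyknosed cells into mitotic or apoptotic. Before that, live cells stained at seeding with Hoechst33342, BioTracker Green Microtubule Cytoskeleton Dye, MitoTracker Red and Annexin V Alexa Fluor 680 were imaged on a CQ1 microscope at 37°C and 5% CO2 after compound addition.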"}, "HEK-293T": {"test_system": "HEK-293T", "test": "Multiplex assay against HEK293T", "format": "toxicity, cell-based", "settings": "human, number of replicates 2", "summary_of_the_method": "as §1"}, "[1]": {"settings": "12 h, 1 µM, compound concentration 1 uM"}, "[2]": {"settings": "12 h, 10 µM, compound concentration 10 uM"}, "[3]": {"settings": "24 h, 1 µM, compound concentration 1 uM"}, "[4]": {"settings": "24 h, 10 µM, compound concentration 10 uM"}, "[5]": {"settings": "48 h, 1 µM, compound concentration 1 uM"}, "[6]": {"settings": "48 h, 10 µM, compound concentration 10 uM"}}, "note": "Several values for one entry are separate records, joined by “and”; a condition that tells them apart may be missing. Equal values may be shown once."}
{"smiles": "Cn1cc(-c2ccc(N(C(=O)NCc3ccccc3)[C@H]3CC[C@H](Nc4ccc(C#N)cn4)CC3)cc2)ccc1=O", "values": [{"measurement": "Population Apoptotic (%)", "setting": "Fibroblast; [1]", "result": 46, "unit": "%"}, {"measurement": "Population Fragmented Nuclei (%)", "setting": "Fibroblast; [1]", "result": "8% and 18%"}, {"measurement": "Population Healthy Nuclei (%)", "setting": "Fibroblast; [1]", "result": "72% and 60%"}, {"measurement": "Population Hoechst High Intensity Objects (%)", "setting": "Fibroblast; [1]", "result": 0, "unit": "%"}, {"measurement": "Population Membrane Permeable-Phenotype (%)", "setting": "Fibroblast; [1]", "result": 6, "unit": "%"}, {"measurement": "Population Mitochondria Different-Phenotype (%)", "setting": "Fibroblast; [1]", "result": "1% and 2%"}, {"measurement": "Population Mitotic Cells (%)", "setting": "Fibroblast; [1]", "result": 53, "unit": "%"}, {"measurement": "Population Normal (%)", "setting": "Fibroblast; [1]", "result": 100, "unit": "%"}, {"measurement": "Population Pyknosed Nuclei (%)", "setting": "Fibroblast; [1]", "result": "19% and 21%"}, {"measurement": "Population Tubulin-Different-Phenotype (%)", "setting": "Fibroblast; [1]", "result": "9% and 11%"}, {"measurement": "Total Cell Count", "setting": "Fibroblast; [1]", "result": "155 and 181"}, {"measurement": "Population Apoptotic (%)", "setting": "Fibroblast; [2]", "result": "39% and 40%"}, {"measurement": "Population Fragmented Nuclei (%)", "setting": "Fibroblast; [2]", "result": "8% and 9%"}, {"measurement": "Population Healthy Nuclei (%)", "setting": "Fibroblast; [2]", "result": "55% and 72%"}, {"measurement": "Population Hoechst High Intensity Objects (%)", "setting": "Fibroblast; [2]", "result": 0, "unit": "%"}, {"measurement": "Population Membrane Permeable-Phenotype (%)", "setting": "Fibroblast; [2]", "result": "16% and 14%"}, {"measurement": "Population Mitochondria Different-Phenotype (%)", "setting": "Fibroblast; [2]", "result": 3, "unit": "%"}, {"measurement": "Population Mitotic Cells (%)", "setting": "Fibroblast; [2]", "result": "60% and 59%"}, {"measurement": "Population Normal (%)", "setting": "Fibroblast; [2]", "result": 99, "unit": "%"}, {"measurement": "Population Pyknosed Nuclei (%)", "setting": "Fibroblast; [2]", "result": "36% and 18%"}, {"measurement": "Population Tubulin-Different-Phenotype (%)", "setting": "Fibroblast; [2]", "result": "75% and 55%"}, {"measurement": "Total Cell Count", "setting": "Fibroblast; [2]", "result": "249 and 273"}, {"measurement": "Population Apoptotic (%)", "setting": "Fibroblast; [3]", "result": "38% and 48%"}, {"measurement": "Population Fragmented Nuclei (%)", "setting": "Fibroblast; [3]", "result": "12% and 15%"}, {"measurement": "Population Healthy Nuclei (%)", "setting": "Fibroblast; [3]", "result": "73% and 64%"}, {"measurement": "Population Hoechst High Intensity Objects (%)", "setting": "Fibroblast; [3]", "result": 0, "unit": "%"}, {"measurement": "Population Membrane Permeable-Phenotype (%)", "setting": "Fibroblast; [3]", "result": "4% and 7%"}, {"measurement": "Population Mitochondria Different-Phenotype (%)", "setting": "Fibroblast; [3]", "result": "0% and 1%"}, {"measurement": "Population Mitotic Cells (%)", "setting": "Fibroblast; [3]", "result": "61% and 51%"}, {"measurement": "Population Normal (%)", "setting": "Fibroblast; [3]", "result": 99, "unit": "%"}, {"measurement": "Population Pyknosed Nuclei (%)", "setting": "Fibroblast; [3]", "result": "14% and 20%"}, {"measurement": "Population Tubulin-Different-Phenotype (%)", "setting": "Fibroblast; [3]", "result": 11, "unit": "%"}, {"measurement": "Total Cell Count", "setting": "Fibroblast; [3]", "result": "149 and 180"}, {"measurement": "Population Apoptotic (%)", "setting": "Fibroblast; [4]", "result": "54% and 81%"}, {"measurement": "Population Fragmented Nuclei (%)", "setting": "Fibroblast; [4]", "result": 10, "unit": "%"}, {"measurement": "Population Healthy Nuclei (%)", "setting": "Fibroblast; [4]", "result": "44% and 47%"}, {"measurement": "Population Hoechst High Intensity Objects (%)", "setting": "Fibroblast; [4]", "result": 0, "unit": "%"}, {"measurement": "Population Membrane Permeable-Phenotype (%)", "setting": "Fibroblast; [4]", "result": 18, "unit": "%"}, {"measurement": "Population Mitochondria Different-Phenotype (%)", "setting": "Fibroblast; [4]", "result": "7% and 5%"}, {"measurement": "Population Mitotic Cells (%)", "setting": "Fibroblast; [4]", "result": "45% and 18%"}, {"measurement": "Population Normal (%)", "setting": "Fibroblast; [4]", "result": 99, "unit": "%"}, {"measurement": "Population Pyknosed Nuclei (%)", "setting": "Fibroblast; [4]", "result": "44% and 42%"}, {"measurement": "Population Tubulin-Different-Phenotype (%)", "setting": "Fibroblast; [4]", "result": "79% and 63%"}, {"measurement": "Total Cell Count", "setting": "Fibroblast; [4]", "result": "231 and 271"}, {"measurement": "Population Apoptotic (%)", "setting": "Fibroblast; [5]", "result": "76% and 60%"}, {"measurement": "Population Fragmented Nuclei (%)", "setting": "Fibroblast; [5]", "result": "17% and 16%"}, {"measurement": "Population Healthy Nuclei (%)", "setting": "Fibroblast; [5]", "result": 68, "unit": "%"}, {"measurement": "Population Hoechst High Intensity Objects (%)", "setting": "Fibroblast; [5]", "result": 0, "unit": "%"}, {"measurement": "Population Membrane Permeable-Phenotype (%)", "setting": "Fibroblast; [5]", "result": "5% and 2%"}, {"measurement": "Population Mitochondria Different-Phenotype (%)", "setting": "Fibroblast; [5]", "result": 0, "unit": "%"}, {"measurement": "Population Mitotic Cells (%)", "setting": "Fibroblast; [5]", "result": "23% and 39%"}, {"measurement": "Population Normal (%)", "setting": "Fibroblast; [5]", "result": 100, "unit": "%"}, {"measurement": "Population Pyknosed Nuclei (%)", "setting": "Fibroblast; [5]", "result": "13% and 15%"}, {"measurement": "Population Tubulin-Different-Phenotype (%)", "setting": "Fibroblast; [5]", "result": "8% and 5%"}, {"measurement": "Total Cell Count", "setting": "Fibroblast; [5]", "result": "154 and 186"}, {"measurement": "Population Apoptotic (%)", "setting": "Fibroblast; [6]", "result": "71% and 83%"}, {"measurement": "Population Fragmented Nuclei (%)", "setting": "Fibroblast; [6]", "result": "8% and 15%"}, {"measurement": "Population Healthy Nuclei (%)", "setting": "Fibroblast; [6]", "result": "36% and 28%"}, {"measurement": "Population Hoechst High Intensity Objects (%)", "setting": "Fibroblast; [6]", "result": "0% and 1%"}, {"measurement": "Population Membrane Permeable-Phenotype (%)", "setting": "Fibroblast; [6]", "result": "26% and 22%"}, {"measurement": "Population Mitochondria Different-Phenotype (%)", "setting": "Fibroblast; [6]", "result": "8% and 2%"}, {"measurement": "Population Mitotic Cells (%)", "setting": "Fibroblast; [6]", "result": "28% and 16%"}, {"measurement": "Population Normal (%)", "setting": "Fibroblast; [6]", "result": "99% and 98%"}, {"measurement": "Population Pyknosed Nuclei (%)", "setting": "Fibroblast; [6]", "result": "54% and 56%"}, {"measurement": "Population Tubulin-Different-Phenotype (%)", "setting": "Fibroblast; [6]", "result": "78% and 65%"}, {"measurement": "Total Cell Count", "setting": "Fibroblast; [6]", "result": "233 and 237"}, {"measurement": "Population Apoptotic (%)", "setting": "HEK-293T; [1]", "result": "40% and 44%"}, {"measurement": "Population Fragmented Nuclei (%)", "setting": "HEK-293T; [1]", "result": "3% and 2%"}, {"measurement": "Population Healthy Nuclei (%)", "setting": "HEK-293T; [1]", "result": "83% and 84%"}, {"measurement": "Population Hoechst High Intensity Objects (%)", "setting": "HEK-293T; [1]", "result": 5, "unit": "%"}, {"measurement": "Population Membrane Permeable-Phenotype (%)", "setting": "HEK-293T; [1]", "result": "2% and 3%"}, {"measurement": "Population Mitochondria Different-Phenotype (%)", "setting": "HEK-293T; [1]", "result": "19% and 9%"}, {"measurement": "Population Mitotic Cells (%)", "setting": "HEK-293T; [1]", "result": "59% and 55%"}, {"measurement": "Population Normal (%)", "setting": "HEK-293T; [1]", "result": 94, "unit": "%"}, {"measurement": "Population Pyknosed Nuclei (%)", "setting": "HEK-293T; [1]", "result": 12, "unit": "%"}, {"measurement": "Population Tubulin-Different-Phenotype (%)", "setting": "HEK-293T; [1]", "result": "52% and 40%"}, {"measurement": "Total Cell Count", "setting": "HEK-293T; [1]", "result": "571 and 680"}, {"measurement": "Population Apoptotic (%)", "setting": "HEK-293T; [2]", "result": "52% and 47%"}, {"measurement": "Population Fragmented Nuclei (%)", "setting": "HEK-293T; [2]", "result": "12% and 6%"}, {"measurement": "Population Healthy Nuclei (%)", "setting": "HEK-293T; [2]", "result": "71% and 78%"}, {"measurement": "Population Hoechst High Intensity Objects (%)", "setting": "HEK-293T; [2]", "result": "8% and 10%"}, {"measurement": "Population Membrane Permeable-Phenotype (%)", "setting": "HEK-293T; [2]", "result": "8% and 3%"}, {"measurement": "Population Mitochondria Different-Phenotype (%)", "setting": "HEK-293T; [2]", "result": "54% and 57%"}, {"measurement": "Population Mitotic Cells (%)", "setting": "HEK-293T; [2]", "result": "47% and 52%"}, {"measurement": "Population Normal (%)", "setting": "HEK-293T; [2]", "result": "91% and 89%"}, {"measurement": "Population Pyknosed Nuclei (%)", "setting": "HEK-293T; [2]", "result": "16% and 15%"}, {"measurement": "Population Tubulin-Different-Phenotype (%)", "setting": "HEK-293T; [2]", "result": "92% and 93%"}, {"measurement": "Total Cell Count", "setting": "HEK-293T; [2]", "result": "474 and 388"}, {"measurement": "Population Apoptotic (%)", "setting": "HEK-293T; [3]", "result": "35% and 31%"}, {"measurement": "Population Fragmented Nuclei (%)", "setting": "HEK-293T; [3]", "result": "5% and 4%"}, {"measurement": "Population Healthy Nuclei (%)", "setting": "HEK-293T; [3]", "result": 86, "unit": "%"}, {"measurement": "Population Hoechst High Intensity Objects (%)", "setting": "HEK-293T; [3]", "result": "8% and 6%"}, {"measurement": "Population Membrane Permeable-Phenotype (%)", "setting": "HEK-293T; [3]", "result": "2% and 5%"}, {"measurement": "Population Mitochondria Different-Phenotype (%)", "setting": "HEK-293T; [3]", "result": "5% and 4%"}]}
